# Tests used:
# [1] = tested on: OVCAR-3; test: Growth inhibition of human OVCAR3 cells after 48 hrs by SRB assay; assay type: functional; conditions: OVCAR-3, 48 h
# Method in brief: (§1)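 NCI five-dose assay against the ~60-cell-line panel (nine cancer types). Tenfold dilutions from 10−4 to 10−8 M were used with continuous 48-h exposure and SRB absorbance readout. Percent growth was computed from time-zero, control and treated absorbances. GI50 is the concentration giving 50% lower net protein increase than controls. Values not reached are reported as beyond the tested range.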
# [2] = tested on: TK-10; test: Growth inhibition of human TK10 cells after 48 hrs by SRB assay; assay type: functional; conditions: TK-10, 48 h
# Method in brief: (§2)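 NCI ~60-cell-line five-dose screen. Cells were preincubated 24-48 h, then given compound at 10-fold dilutions from 10^-4 to 10^-8 M with 48 h continuous exposure. SRB protein stain was read by absorbance at time zero, in untreated control and with drug. GI50 was derived from [(Ti-Tz)/(C-Tz)]x100=50, TGI from Ti=Tz, and LC50 from [(Ti-Tz)/Tz]x100=-50.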
# [3] = Growth inhibition of human Hs 578T cells after 48 hrs by SRB assay; assay type: functional; method in brief: as §1
# [4] = tested on: ACHN; test: Growth inhibition of human ACHN cells after 48 hrs by SRB assay; assay type: functional; method in brief: as §1
# [5] = tested on: CAKI-1; test: Growth inhibition of human CAKI-1 cells at 10 uM after 48 hrs by SRB assay; values are per cent of control; conditions: CAKI-1, 48 h
# [6] = tested on: NCI-H322M; test: Growth inhibition of human NCI-H322M cells after 48 hrs by SRB assay; assay type: functional; method in brief: as §1
# [7] = tested on: SNB-75; test: Growth inhibition of human SNB75 cells at 10 uM after 48 hrs by SRB assay; values are per cent of control; conditions: SNB-75, 48 h
# [8] = Acute toxicity in ip dosed white mouse; assay type: organism-based; conditions: in vivo
# Method in brief: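 White male mice, 23-25 g, dosed intraperitoneally with compound dissolved in 0.9% NaCl saline plus 1-2 drops Polysorbate 80 (Tween-80). Solutions prepared immediately before use. Doses ranged 100-1000 mg/kg, testing 4 or 5 doses with 6 animals per dose. LD50 derived by the Litchfield-Wilcoxon method.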
# [9] = tested on: Malme-3M; test: Growth inhibition of human MALME-3M cells after 48 hrs by SRB assay; assay type: functional; method in brief: as §1
# [10] = Growth inhibition of human HOP92 cells after 48 hrs by SRB assay; assay type: functional; conditions: HOP-92, 48 h; for TGI: read-out: pTGI (converted); method in brief: as §1
# [11] = tested on: SR; test: Growth inhibition of human SR cells after 48 hrs by SRB assay; assay type: functional; method in brief: as §2
# [12] = tested on: Trypanosoma brucei brucei; test: Antitrypanosomal activity against bloodstream form of Trypanosoma brucei brucei strain 90-13 assessed as inhibition of parasite growth at 10 ug/ml after 72 hrs by resazurin reduction test; assay type: functional; conditions: strain 90-13, 72 h
# Method in brief: (§3)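 Trypanosoma brucei brucei 90-13 bloodstream forms, grown in HMI9 with 10% FCS at 37 °C under 5% CO2. Log-phase parasites were seeded at 10^5 cells/mL with or without inhibitor, with stocks prepared in DMSO. After 72 h, resazurin was added and fluorescence was read at 530/590 nm after a further 4 h. Percent growth inhibition was calculated versus drug-free parasites, with DMSO as control.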
# [13] = Growth inhibition of human UO31 cells at 10 uM after 48 hrs by SRB assay; values are per cent of control; conditions: UO-31, 48 h
# [14] = tested on: Trypanosoma brucei brucei; test: Antitrypanosomal activity against bloodstream form of Trypanosoma brucei brucei strain 90-13 assessed as inhibition of parasite growth at 1 ug/ml after 72 hrs by resazurin reduction test; assay type: functional; conditions: strain 90-13, 72 h; method in brief: as §3
# [15] = Growth inhibition of human OVCAR4 cells after 48 hrs by SRB assay; assay type: functional; conditions: OVCAR-4, 48 h; method in brief: as §1
# [16] = tested on: OVCAR-3; test: Growth inhibition of human OVCAR3 cells at 10 uM after 48 hrs by SRB assay; values are per cent of control; conditions: OVCAR-3, 48 h
# [17] = Growth inhibition of human UO31 cells after 48 hrs by SRB assay; assay type: functional; conditions: UO-31, 48 h; method in brief: as §2
# [18] = Growth inhibition of human SF539 cells at 10 uM after 48 hrs by SRB assay; values are per cent of control; conditions: SF-539, 48 h
# [19] = tested on: U-251; test: Growth inhibition of human U251 cells after 48 hrs by SRB assay; assay type: functional; conditions: U-251, 48 h; method in brief: as §2
# [20] = Growth inhibition of human SF539 cells after 48 hrs by SRB assay; assay type: functional; conditions: SF-539, 48 h; method in brief: as §1
# [21] = tested on: CAKI-1; test: Growth inhibition of human CAKI-1 cells after 48 hrs by SRB assay; assay type: functional; conditions: CAKI-1, 48 h; method in brief: as §1
# [22] = tested on: A549; test: Growth inhibition of human A549/ATCC cells at 10 uM after 48 hrs by SRB assay; values are per cent of control; conditions: A549, 48 h
# [23] = tested on: SNB-75; test: Growth inhibition of human SNB75 cells after 48 hrs by SRB assay; assay type: functional; conditions: SNB-75, 48 h; method in brief: as §1
# [24] = Growth inhibition of human SNB cells after 48 hrs by SRB assay; assay type: functional; method in brief: as §1
# [25] = Growth inhibition of human RXF393 cells after 48 hrs by SRB assay; assay type: functional; conditions: RXF 393, 48 h; method in brief: as §1
smiles,measurement,setting,value
COc1ccc2cc(C(=O)Nc3nc(-c4ccccc4)cs3)sc(=O)c2c1OC,GI50,[1],1.91 µM
same,TGI,[1]; read-out: pTGI (converted),3.72 µM
same,GI50,[2],2.09 µM
same,TGI,[2]; read-out: pTGI (converted),3.8 µM
same,GI50,[3],2.63 µM
same,TGI,[3]; read-out: pTGI (converted),4.37 µM
same,GI50,[4],2.04 µM
same,TGI,[4]; read-out: pTGI (converted),> 100 µM
same,growth percent at 10 µM,[5],-70.8%
same,GI50,[6]; read-out: GI50,1.28 µM
same,GI50,[6]; read-out: pGI50 (converted),1.29 µM
same,TGI,[6]; read-out: pTGI (converted),5.62 µM
same,growth percent at 10 µM,[7],-43.8%
same,LD50,[8],515 mg/kg
same,GI50,[9],1.95 µM
same,TGI,[9]; read-out: pTGI (converted),8.32 µM
same,GI50,[10],1.29 µM
same,TGI,[10],3.16 µM
same,GI50,[11],2.75 µM
same,TGI,[11]; read-out: pTGI (converted),> 100 µM
same,inhibition at 10 µg/mL,[12],11.3%
same,growth percent at 10 µM,[13],-65.5%
same,inhibition at 1 µg/mL,[14],28.6%
same,GI50,[15],1.86 µM
same,growth percent at 10 µM,[16],-67%
same,GI50,[17],1.95 µM
same,TGI,[17]; read-out: pTGI (converted),3.09 µM
same,growth percent at 10 µM,[18],-48%
same,GI50,[19],2 µM
same,TGI,[19]; read-out: pTGI (converted),4.47 µM
same,GI50,[20],1.78 µM
same,TGI,[20]; read-out: pTGI (converted),3.63 µM
same,GI50,[21],0.24 µM
same,TGI,[21]; read-out: pTGI (converted),1.78 µM
same,growth percent at 10 µM,[22],-50.8%
same,GI50,[23],1.58 µM
same,TGI,[23]; read-out: pTGI (converted),3.55 µM
COc1ccc2cc(C(=O)OC(C)C)sc(=O)c2c1OC,GI50,[24],23.4 µM
same,TGI,[24]; read-out: pTGI (converted),53.7 µM
same,GI50,[10],28.8 µM
same,TGI,[10],85.1 µM
same,GI50,[25],20 µM
same,TGI,[25]; read-out: pTGI (converted),45.7 µM
